According to ChEMBL document CHEMBL4312000, “Discovery of coumarin-derived imino sulfonates as a novel class of potential cardioprotective agents” (Eur J Med Chem, 2019):
Activity calls are given as the source filed them. The rule behind the calls is not given here.

How the values were obtained:
H9c2 [1] = experiment: Cardioprotective activity against rat H9c2 cells assessed as reduction in H2O2-induced cell death at 2.5 uM incubated for 24 hrs followed by H2O2 stimulation and measured after 2 hrs by MTT assay; type: functional, cell-based
Procedure, shortened: (§1)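 Serum-starved H9c2 cells in DMEM/F12 with 10% FBS were seeded at 5×10^3 cells/well and attached overnight. They were pretreated 24 h with compound at 2.5, 5, 10 or 20 µM, then exposed to 250 µM H2O2 for 2 h. MTT (4 mg/mL) ran 4 h at 37 °C, formazan was dissolved in DMSO, and OD was read at 490 nm. Viability is % of untreated control, from three independent experiments, mean ± SD.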

H9c2 [2] = experiment: Cardioprotective activity against rat H9c2 cells assessed as reduction in H2O2-induced cell death at 10 uM incubated for 24 hrs followed by H2O2 stimulation and measured after 2 hrs by MTT assay; type: functional, cell-based; procedure, shortened: as §1
H9c2 [3] = experiment: Cardioprotective activity against rat H9c2 cells assessed as reduction in H2O2-induced LDH release at 20 uM incubated for 24 hrs followed by H2O2 stimulation and measured after 2 hrs by LDH release assay; type: functional, cell-based
Procedure, shortened: (§2)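 Cells were cultured in DMEM/F12 with 10% FBS and serum-starved, then pre-incubated 24 h with compound at 10 or 20 µM before 2 h with 250 µM H2O2. LDH release rate was measured with a cytotoxicity detection kit by absorbance at 490 nm. Three independent experiments, mean ± SD, one-way ANOVA with Tukey test.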

H9c2 [4] = experiment: Cytotoxicity against rat H9c2 cells assessed as reduction in cell viability at 0.1 to 100 uM incubated for 24 hrs by MTT assay; type: cell-based; conditions: h9c2, 24 h
Procedure, shortened: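 H9c2 cells were seeded at 5×10^3 cells/well, attached overnight and given compound at 0.1, 1, 10 or 100 µM for 24 h, with 0.01% DMSO medium as control. Compounds were DMSO stocks diluted in medium. MTT (4 mg/mL, 4 h, 37 °C) was read at OD 490 nm after DMSO solubilisation. Viability is % of control, from three experiments.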

H9c2 [5] = experiment: Cardioprotective activity against rat H9c2 cells assessed as reduction in H2O2-induced cell death at 20 uM incubated for 24 hrs followed by H2O2 stimulation and measured after 2 hrs by MTT assay; type: functional, cell-based; procedure, shortened: as §1
H9c2 [6] = experiment: Cardioprotective activity against rat H9c2 cells assessed as reduction in H2O2-induced LDH release at 10 uM incubated for 24 hrs followed by H2O2 stimulation and measured after 2 hrs by LDH release assay; type: functional, cell-based; procedure, shortened: as §2
[7] = biological target: T1, Nuclear factor erythroid 2-related factor 2 (Rattus norvegicus) (UniProt O54968); experiment: Activation of Nrf2 in rat H9c2 cells assessed as upregulation of NQO1 at 10 uM incubated for 24 hrs followed by H2O2 stimulation and measured after 2 hrs by Western blot analysis; type: cell-based
T1 sequence (whole entry): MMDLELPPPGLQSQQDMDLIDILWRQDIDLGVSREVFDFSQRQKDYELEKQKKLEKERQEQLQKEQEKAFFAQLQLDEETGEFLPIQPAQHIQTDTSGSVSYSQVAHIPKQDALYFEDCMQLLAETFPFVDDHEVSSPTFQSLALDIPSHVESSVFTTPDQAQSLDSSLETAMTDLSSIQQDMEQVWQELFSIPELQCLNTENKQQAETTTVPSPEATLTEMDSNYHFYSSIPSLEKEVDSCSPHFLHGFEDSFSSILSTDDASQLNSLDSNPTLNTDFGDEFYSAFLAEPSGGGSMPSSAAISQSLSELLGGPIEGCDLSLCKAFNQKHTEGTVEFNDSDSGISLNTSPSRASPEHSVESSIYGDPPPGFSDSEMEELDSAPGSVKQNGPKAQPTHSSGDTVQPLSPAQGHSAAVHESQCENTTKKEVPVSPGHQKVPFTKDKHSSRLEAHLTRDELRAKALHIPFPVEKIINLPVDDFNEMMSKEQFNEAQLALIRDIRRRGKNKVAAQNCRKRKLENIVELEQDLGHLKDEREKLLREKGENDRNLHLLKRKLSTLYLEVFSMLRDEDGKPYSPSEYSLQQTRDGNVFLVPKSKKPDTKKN

[8] = biological target: T1, Nuclear factor erythroid 2-related factor 2 (Rattus norvegicus); experiment: Activation of Nrf2 in rat H9c2 cells assessed as induction of Nrf2 nuclear translocation at 10 uM incubated for 24 hrs followed by H2O2 stimulation and measured after 2 hrs by Western blot analysis; type: cell-based
[9] = biological target: T1, Nuclear factor erythroid 2-related factor 2 (Rattus norvegicus); experiment: Activation of Nrf2 in rat H9c2 cells assessed as upregulation of HO1 at 10 uM incubated for 24 hrs followed by H2O2 stimulation and measured after 2 hrs by Western blot analysis; type: cell-based
H9c2 [10] = experiment: Inhibition of H2O2-induced ROS accumulation in rat H9c2 cells at 10 uM incubated for 24 hrs followed by H2O2 stimulation and measured after 2 hrs by DHE staining based fluorescence microscopy; type: functional, cell-based
Procedure, shortened: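 H9c2 cells at 2.5×10^5 cells/well attached overnight, were preincubated 24 h with 10 µM, then given H2O2 (250 µM) for 2 h. Dihydroethidium (5 µM) was loaded for 30 min at 37 °C. Ethidium fluorescence (ex 488/em […] nm) was imaged by fluorescence microscopy at 200×.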

[11] = biological target: T1, Nuclear factor erythroid 2-related factor 2 (Rattus norvegicus); experiment: Activation of Nrf2 in rat H9c2 cells assessed as upregulation of NQO1 incubated for 24 hrs followed by H2O2 stimulation and measured after 2 hrs by Western blot analysis; type: cell-based
H9c2 [12] = experiment: Cardioprotective activity against rat H9c2 cells assessed as reduction in H2O2-induced cell death at 5 uM incubated for 24 hrs followed by H2O2 stimulation and measured after 2 hrs by MTT assay; type: functional, cell-based; procedure, shortened: as §1
H9c2 [13] = experiment: Increase in H2O2-induced Nrf2 expression in rat H9c2 cells at 20 uM incubated for 24 hrs followed by H2O2 stimulation and measured after 2 hrs by Western blot analysis; type: functional, cell-based
Procedure, shortened: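 Pretreatment was 20 µM for 24 h, then 250 µM H2O2 for 2 h. Cytoplasmic and nuclear fractions were extracted for Western blot: 5% milk/TBS-0.1% Tween blocking 2 h, primary antibodies overnight at 4 °C, HRP anti-rabbit secondary (1:5000) 2 h. Signals were normalised to Lamin B1 (nuclear) or GAPDH (cytoplasmic), n=3, mean ± SD.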

[14] = biological target: T1, Nuclear factor erythroid 2-related factor 2 (Rattus norvegicus); experiment: Activation of Nrf2 in rat H9c2 cells assessed as induction of Nrf2 nuclear translocation incubated for 24 hrs followed by H2O2 stimulation and measured after 2 hrs by Western blot analysis; type: cell-based
[15] = biological target: T1, Nuclear factor erythroid 2-related factor 2 (Rattus norvegicus); experiment: Activation of Nrf2 in rat H9c2 cells assessed as upregulation of HO1 incubated for 24 hrs followed by H2O2 stimulation and measured after 2 hrs by Western blot analysis; type: cell-based

**Q.** How did the Activity (H9c2 [1]) turn out when O=S1(=O)N=Cc2cc(Br)ccc2O1 was run?
**A.** The Activity was “inactive”.

**Q.** What about the Activity (H9c2 [2]) of the same compound?
**A.** Its Activity is “Active”.

**Q.** And the Activity (H9c2 [3])?
**A.** The Activity was “Active”.

**Q.** And the Activity (H9c2 [4])?
**A.** Its Activity is “Non-Toxic”.

**Q.** What about the Activity (H9c2 [5]) of the same compound?
**A.** Its Activity is “Active”.

**Q.** And the Activity (H9c2 [6])?
**A.** Its Activity is “inactive”.

**Q.** Which results are given for O=S1(=O)N=Cc2ccc(F)cc2O1?
**A.** Activity (H9c2 [1]): inactive; Activity (H9c2 [2]): Active; Activity (H9c2 [3]): Active; Activity (H9c2 [4]): Non-Toxic; Activity (H9c2 [5]): Active; Activity (H9c2 [6]): inactive

**Q.** For O=S1(=O)N=Cc2cccc(Cl)c2O1, which Activity (H9c2 [5]) is on record?
**A.** Its Activity is “Active”.

**Q.** Which Activity (H9c2 [5]) does the source give for O=S1(=O)N=Cc2c(ccc3ccccc23)O1 here?
**A.** The Activity was “Active”.

**Q.** Which Activity (H9c2 [5]) does the source give for Cc1ccc2c(c1)OS(=O)(=O)N=C2 here?
**A.** The Activity was “Active”.

**Q.** Cc1ccc2c(c1)C=NS(=O)(=O)O2 was tested. Which Activity (H9c2 [5]) did it give?
**A.** Its Activity is “Active”.

**Q.** Which Activity (H9c2 [1]) does the source give for O=c1cc(-c2ccc(O)c(O)c2)oc2cc(O)cc(O)c12 here?
**A.** Its Activity is “inactive”.

**Q.** And the Activity [7]?
**A.** Its Activity is “Active”.

**Q.** What about the Activity [8] of the same compound?
**A.** Its Activity is “Active”.

**Q.** What about the Activity (H9c2 [2]) of the same compound?
**A.** The Activity was “Active”.

**Q.** And the Activity [9]?
**A.** Its Activity is “Active”.

**Q.** What about the Activity (H9c2 [5]) of the same compound?
**A.** Its Activity is “Active”.

**Q.** How did the Activity (H9c2 [5]) turn out when O=S1(=O)N=Cc2c(F)cccc2O1 was run?
**A.** The Activity was “Active”.

**Q.** COc1cccc2c1OS(=O)(=O)N=C2 was tested. Which Activity (H9c2 [5]) did it give?
**A.** The Activity was “Active”.

**Q.** Which Activity (H9c2 [5]) does the source give for CCN(CC)c1ccc2c(c1)OS(=O)(=O)N=C2 here?
**A.** Its Activity is “Active”.

**Q.** How did the Activity (H9c2 [5]) turn out when O=S1(=O)N=Cc2cccc(F)c2O1 was run?
**A.** Its Activity is “Active”.

**Q.** For COc1ccc2c(c1)C=NS(=O)(=O)O2, which Activity (H9c2 [5]) is on record?
**A.** Its Activity is “Active”.

**Q.** With CC(C)(C)c1cccc2c1OS(=O)(=O)N=C2 as the compound, how does the Activity (H9c2 [5]) read?
**A.** Its Activity is “inactive”.

**Q.** With COc1ccc2c(c1)OS(=O)(=O)N=C2 as the compound, how does the Activity (H9c2 [5]) read?
**A.** Its Activity is “Active”.

**Q.** How did the Activity (H9c2 [1]) turn out when O=S1(=O)N=Cc2ccc(Cl)cc2O1 was run?
**A.** The Activity was “inactive”.

**Q.** What about the inhibition (H9c2 [10]) of the same compound?
**A.** The inhibition was “Active”.

**Q.** What about the Activity [7] of the same compound?
**A.** The Activity was “Active”.

**Q.** What about the Activity [8] of the same compound?
**A.** Its Activity is “Active”.

**Q.** What about the Activity (H9c2 [2]) of the same compound?
**A.** The Activity was “Active”.

**Q.** What about the Activity [11] of the same compound?
**A.** Its Activity is “Dose-dependent effect”.

**Q.** What about the Activity (H9c2 [3]) of the same compound?
**A.** The Activity was “Active”.

**Q.** And the Activity [9]?
**A.** Its Activity is “Active”.

**Q.** And the Activity (H9c2 [4])?
**A.** Its Activity is “Non-Toxic”.

**Q.** And the Activity (H9c2 [12])?
**A.** Its Activity is “Active”.

**Q.** What about the Activity (H9c2 [5]) of the same compound?
**A.** The Activity was “Active”.

**Q.** What about the Activity (H9c2 [6]) of the same compound?
**A.** The Activity was “Active”.

**Q.** What about the Activity (H9c2 [13]) of the same compound?
**A.** The Activity was “Active”.

**Q.** What about the Activity [14] of the same compound?
**A.** Its Activity is “Dose-dependent effect”.

**Q.** What about the Activity [15] of the same compound?
**A.** The Activity was “Dose-dependent effect”.

**Q.** For O=S1(=O)N=Cc2cc(Cl)ccc2O1, which Activity (H9c2 [5]) is on record?
**A.** Its Activity is “Active”.

**Q.** O=S1(=O)N=Cc2ccccc2O1 was tested. Which Activity (H9c2 [5]) did it give?
**A.** Its Activity is “Active”.
